Experimental data taken from ChEMBL document CHEMBL1154577, “Cytotoxic biflavonoids from Selaginella delicatula” (J Nat Prod, 2000).

Key:
Calu-1 [1] = experiment: Cytotoxicity against human Calu1 cells at 12.5 uM after 3 days; format: functional; details: Calu-1, 72 h
Summary of the method: (§1)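 Vero, Wish, Calu-1 and HeLa cells were kept in MEM with 10% FCS, 100 µg/mL streptomycin and 100 U/mL penicillin at 37 °C under humidified 5% CO2. Cells were exposed to various concentrations, or none, for 3 days, with a tritiated thymidine pulse for the final 16 h before harvest. Incorporation was read by scintillation counting and inhibition calculated; three independent experiments averaged.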

Raji [2] = experiment: Cytotoxicity against human Raji cells at 25 uM after 3 days; format: functional; details: 72 h
Summary of the method: (§2)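 K562 (erythroleukemia) and Raji (EBV-transformed B) cells grown in RPMI-1640 with 10% FCS, 100 U/mL penicillin and 100 µg/mL streptomycin at 37 °C under humidified 5% CO2. They were cultured with or without various concentrations for 3 days, then pulsed with tritiated thymidine for 16 h before harvest. Radioactivity was counted by scintillation and inhibition calculated; mean of three independent experiments.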

Calu-1 [3] = experiment: Cytotoxicity against human Calu1 cells at 25 uM after 3 days; format: functional; details: Calu-1, 72 h; summary of the method: as §1
Raji [4] = experiment: Cytotoxicity against human Raji cells at 12.5 uM after 3 days; format: functional; details: 72 h; summary of the method: as §2
Raji [5] = experiment: Cytotoxicity against human Raji cells at 50 uM after 3 days; format: functional; details: 72 h; summary of the method: as §2
[6] = Cytotoxicity against african green monkey Vero cells at 100 uM after 3 days; format: cell-based; details: chlorocebus sabaeus, read-out: INH; summary of the method: as §1
Calu-1 [7] = experiment: Cytotoxicity against human Calu1 cells at 100 uM after 3 days; format: functional; details: Calu-1, 72 h; summary of the method: as §1
HeLa [8] = experiment: Cytotoxicity against human HeLa cells at 100 uM after 3 days; format: functional; details: 72 h; summary of the method: as §1
Calu-1 [9] = experiment: Cytotoxicity against human Calu1 cells at 50 uM after 3 days; format: functional; details: Calu-1, 72 h; summary of the method: as §1
Raji [10] = experiment: Cytotoxicity against human Raji cells at 100 uM after 3 days; format: functional; details: 72 h; summary of the method: as §2
K562 [11] = experiment: Cytotoxicity against human K562 cells at 100 uM after 3 days; format: functional; details: K562, 72 h; summary of the method: as §2
WISH [12] = experiment: Cytotoxicity against human Wish cells at 100 uM after 3 days; format: cell-based; details: 72 h; summary of the method: as §1
Raji [13] = experiment: Cytotoxicity against human Raji cells after 3 days; format: functional, cell-based; details: 72 h; summary of the method: as §2
WISH [14] = experiment: Cytotoxicity against human Wish cells after 3 days; format: cell-based; details: 72 h; summary of the method: as §1
Calu-1 [15] = experiment: Cytotoxicity against human Calu1 cells after 3 days; format: functional, cell-based; details: Calu-1, 72 h; summary of the method: as §1
Vero = experiment: Cytotoxicity against african green monkey Vero cells after 3 days; format: cell-based; details: Chlorocebus sabaeus, 72 h; summary of the method: as §1
HeLa [16] = experiment: Cytotoxicity against human HeLa cells after 3 days; format: functional, cell-based; details: 72 h; summary of the method: as §1
K562 [17] = experiment: Cytotoxicity against human K562 cells after 3 days; format: functional, cell-based; details: K562, 72 h; summary of the method: as §2

| Compound | inhibition at 12.5 µM (Calu-1 [1]) [%] | inhibition at 25 µM (Raji [2]) [%] | inhibition at 25 µM (Calu-1 [3]) [%] | inhibition at 12.5 µM (Raji [4]) [%] | inhibition at 50 µM (Raji [5]) [%] | cytotoxicity at 72 h, 100 µM [6] [%] | inhibition at 100 µM (Calu-1 [7]) [%] | inhibition at 100 µM (HeLa [8]) [%] | inhibition at 50 µM (Calu-1 [9]) [%] | inhibition at 100 µM (Raji [10]) [%] | inhibition at 100 µM (K562 [11]) [%] | inhibition (INH) (WISH [12]) [%] | IC50 (Raji [13]) [µM] | IC50 (WISH [14]) [µM] | IC50 (Calu-1 [15]) [µM] | IC50 (Vero) [µM] | IC50 (HeLa [16]) [µM] | IC50 (K562 [17]) [µM] |
| --- | --- | --- | --- | --- | --- | --- | --- | --- | --- | --- | --- | --- | --- | --- | --- | --- | --- | --- |
| COc1cc(O)c2c(=O)cc(-c3ccc(OC)c(-c4c(O)cc5c(c4O)C(=O)C[C@H](c4ccc(O)cc4)O5)c3)oc2c1 | 15.8 | 22.3 | 29.9 | 17.9 | 24.7 | 26.8 | 100 | 35 | 55.4 | 96.3 | 18 | -65 | – | – | – | – | – | – |
| COc1ccc(-c2cc(=O)c3c(O)cc(O)cc3o2)cc1-c1c(O)cc2oc(-c3ccc(O)cc3)cc(=O)c2c1O | 42.6 | 60.7 | 44.6 | 34.2 | 68.5 | -6.6 | 100 | 5.5 | 77.9 | 98.4 | 10.8 | -90 | – | – | – | – | – | – |
| COc1cc(O)c2c(=O)cc(-c3ccc(OC)c(-c4c(O)cc5oc(-c6ccc(O)cc6)cc(=O)c5c4O)c3)oc2c1 | – | – | – | – | – | – | – | – | – | – | – | – | > 100 | > 100 | > 100 | > 100 | > 100 | > 100 |
| COc1cc(O)c2c(=O)cc(-c3ccc(OC)c(-c4c(OC)cc5c(c4O)C(=O)C[C@H](c4ccc(O)cc4)O5)c3)oc2c1 | – | – | – | – | – | – | – | – | – | – | – | – | > 100 | > 100 | > 100 | > 100 | > 100 | > 100 |
| O=c1cc(-c2ccc(O)c(-c3c(O)cc(O)c4c(=O)cc(-c5ccc(O)cc5)oc34)c2)oc2cc(O)cc(O)c12 [AMENTOFLAVONE] | – | – | – | – | – | – | – | – | – | – | – | – | > 100 | > 100 | > 100 | > 100 | > 100 | > 100 |
| O=c1cc(-c2ccc(O)c(-c3c(O)cc4oc(-c5ccc(O)cc5)cc(=O)c4c3O)c2)oc2cc(O)cc(O)c12 [ROBUSTAFLAVONE] | – | – | – | – | – | – | – | – | – | – | – | – | > 100 | > 100 | > 100 | > 100 | > 100 | > 100 |
